# Measured values: ChEMBL document CHEMBL3351323, “Exploitation of cholane scaffold for the discovery of potent and selective farnesoid X receptor (FXR) and G-protein coupled bile acid receptor 1 (GP-BAR1) ligands” (J Med Chem, 2014)
# Calls of active or inactive are those of the source. The rule behind the calls is not given here.
# How the values were obtained:
# [1] = biological target: T1, G-protein coupled bile acid receptor 1 (Homo sapiens) (UniProt Q8TDU6); experiment: Agonist activity at GP-BAR1 in human THP1 cells assessed as increase in cAMP level at 10 uM by enzyme immunoassay; format: functional, cell-based; settings: THP-1
# T1 sequence (whole entry): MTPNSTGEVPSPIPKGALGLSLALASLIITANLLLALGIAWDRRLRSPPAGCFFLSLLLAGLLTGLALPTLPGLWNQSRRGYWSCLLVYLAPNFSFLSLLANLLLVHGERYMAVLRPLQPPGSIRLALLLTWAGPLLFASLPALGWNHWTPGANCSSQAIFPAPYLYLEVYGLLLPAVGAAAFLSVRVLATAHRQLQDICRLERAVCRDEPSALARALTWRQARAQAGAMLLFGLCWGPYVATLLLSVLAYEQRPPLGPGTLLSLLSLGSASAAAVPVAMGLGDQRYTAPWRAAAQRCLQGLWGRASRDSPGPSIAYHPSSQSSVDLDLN
# In short: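 THP-1 monocytes serum-starved overnight, then stimulated 30 min at 10 μM, with forskolin 10 μM as reference. cAMP measured by direct cAMP enzyme immunoassay. Three experiments, mean ± SE.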
# [2] = biological target: T2, Peroxisome proliferator-activated receptor gamma (Homo sapiens) (UniProt P37231); experiment: Agonist activity at PPARgamma (unknown origin) in human HepG2 cells assessed as receptor transactivation at 10 uM incubated for 18 hrs by Gal4 luciferase reporter gene assay; format: cell-based
# T2 sequence (whole entry): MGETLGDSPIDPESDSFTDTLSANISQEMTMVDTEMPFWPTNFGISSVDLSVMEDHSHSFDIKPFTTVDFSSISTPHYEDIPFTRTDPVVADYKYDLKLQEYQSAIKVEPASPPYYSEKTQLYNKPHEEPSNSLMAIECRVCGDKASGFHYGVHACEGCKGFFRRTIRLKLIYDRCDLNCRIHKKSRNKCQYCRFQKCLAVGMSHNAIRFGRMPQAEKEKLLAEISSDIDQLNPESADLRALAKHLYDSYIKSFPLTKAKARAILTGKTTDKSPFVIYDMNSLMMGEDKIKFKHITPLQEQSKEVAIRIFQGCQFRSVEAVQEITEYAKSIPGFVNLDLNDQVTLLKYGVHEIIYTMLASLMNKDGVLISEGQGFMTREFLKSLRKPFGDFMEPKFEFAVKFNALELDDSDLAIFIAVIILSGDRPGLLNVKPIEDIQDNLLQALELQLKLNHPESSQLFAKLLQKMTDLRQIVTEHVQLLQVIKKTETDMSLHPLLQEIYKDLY
# In short: (§1)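 HepG2 cells transfected with a GAL4-UAS luciferase reporter, Renilla vector and GAL4 DNA-binding domain fusions of the GR, LXR or PPARγ ligand-binding domain; 48 h later stimulated 18 h at 10 μM beside the matching reference agonist (dexamethasone, GW3965, rosiglitazone). Three experiments, mean ± SE.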
# [3] = biological target: Liver X receptor (Homo sapiens) (UniProt Q13133+P55055); experiment: Agonist activity at LXR (unknown origin) in human HepG2 cells assessed as receptor transactivation at 10 uM incubated for 18 hrs by Gal4 luciferase reporter gene assay; format: cell-based; in short: as §1
# [4] = biological target: T3, Bile acid receptor (Homo sapiens, UniProt Q96RI1); experiment: Agonist activity at FXR (unknown origin) expressed in human HepG2 cells assessed as receptor transactivation at 100 nM to 50 uM […] by FXR response element driven HSP27-TK-luciferase reporter gene assay; format: cell-based
# T3 sequence (Q96RI1 whole entry): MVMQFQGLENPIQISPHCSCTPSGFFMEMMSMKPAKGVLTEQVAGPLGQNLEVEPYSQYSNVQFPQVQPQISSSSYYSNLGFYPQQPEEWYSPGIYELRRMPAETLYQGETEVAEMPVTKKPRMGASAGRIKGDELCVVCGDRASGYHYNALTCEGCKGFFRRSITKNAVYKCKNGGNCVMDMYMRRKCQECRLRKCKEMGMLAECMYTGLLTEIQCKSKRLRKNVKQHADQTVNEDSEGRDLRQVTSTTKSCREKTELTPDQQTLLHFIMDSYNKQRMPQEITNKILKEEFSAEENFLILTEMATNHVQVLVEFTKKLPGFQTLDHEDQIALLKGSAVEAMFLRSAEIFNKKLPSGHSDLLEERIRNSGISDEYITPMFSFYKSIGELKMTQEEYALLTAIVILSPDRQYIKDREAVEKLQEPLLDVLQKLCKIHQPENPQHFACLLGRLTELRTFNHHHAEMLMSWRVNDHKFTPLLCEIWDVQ
# [5] = biological target: T4, G-protein coupled bile acid receptor 1 (Mus musculus) (UniProt Q80SS6); experiment: Agonist activity at GP-BAR1 in mouse GLUTag cells assessed as increase in pro-glucagon mRNA expression at 10 uM by RT-PCR method; format: cell-based
# T4 sequence (whole entry): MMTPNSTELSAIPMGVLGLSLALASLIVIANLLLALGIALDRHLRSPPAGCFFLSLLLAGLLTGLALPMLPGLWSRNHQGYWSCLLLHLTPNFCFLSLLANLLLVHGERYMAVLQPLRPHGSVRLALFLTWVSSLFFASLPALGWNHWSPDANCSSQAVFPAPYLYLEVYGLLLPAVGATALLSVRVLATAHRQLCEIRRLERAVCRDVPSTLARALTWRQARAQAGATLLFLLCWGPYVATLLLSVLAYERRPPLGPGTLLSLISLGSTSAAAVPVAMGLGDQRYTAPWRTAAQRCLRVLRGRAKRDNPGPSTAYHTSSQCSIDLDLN
# In short: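 Murine GLUTag enteroendocrine cells (D-MEM, 10% FBS) treated at 10 μM. Pro-glucagon mRNA measured by SYBR real-time PCR in triplicate, normalized to GAPDH and expressed relative to untreated cells set to 1.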
# [6] = biological target: T5, G-protein coupled bile acid receptor 1 (Homo sapiens, UniProt Q8TDU6); experiment: Agonist activity at GP-BAR1 (unknown origin) in human HEK293 cells assessed as receptor transactivation at 100 nM to 50 uM […] by CRE-driven luciferase reporter gene assay; format: functional, cell-based
# T5 sequence (Q8TDU6 whole entry): T1 sequence (whole entry)
# [7] = biological target: T6, Nuclear receptor subfamily 1 group I member 2 (Homo sapiens, UniProt O75469); experiment: Agonist activity at PXR (unknown origin) in human HepG2 cells co-transfcted with RXR assessed as receptor transactivation at 10 uM incubated for 18 hrs by CYP3A4 promoter-TKLuc luciferase reporter gene assay; settings: hepg2, 18 h
# T6 sequence (O75469 whole entry): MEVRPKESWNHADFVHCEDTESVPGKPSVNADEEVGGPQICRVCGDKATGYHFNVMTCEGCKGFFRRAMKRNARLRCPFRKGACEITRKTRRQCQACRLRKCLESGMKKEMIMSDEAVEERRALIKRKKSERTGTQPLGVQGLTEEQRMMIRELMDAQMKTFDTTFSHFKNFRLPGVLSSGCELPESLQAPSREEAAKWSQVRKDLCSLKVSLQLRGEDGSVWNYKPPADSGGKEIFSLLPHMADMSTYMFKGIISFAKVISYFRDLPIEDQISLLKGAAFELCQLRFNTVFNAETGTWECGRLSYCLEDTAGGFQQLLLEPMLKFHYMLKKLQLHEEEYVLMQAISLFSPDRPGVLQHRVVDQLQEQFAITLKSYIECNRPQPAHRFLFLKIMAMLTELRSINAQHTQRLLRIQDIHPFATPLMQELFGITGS
# [8] = biological target: T7, Glucocorticoid receptor (Homo sapiens) (UniProt P04150); experiment: Agonist activity at GCR (unknown origin) in human HepG2 cells assessed as receptor transactivation at 10 uM incubated for 18 hrs by Gal4 luciferase reporter gene assay; format: cell-based; in short: as §1
# T7 sequence (whole entry): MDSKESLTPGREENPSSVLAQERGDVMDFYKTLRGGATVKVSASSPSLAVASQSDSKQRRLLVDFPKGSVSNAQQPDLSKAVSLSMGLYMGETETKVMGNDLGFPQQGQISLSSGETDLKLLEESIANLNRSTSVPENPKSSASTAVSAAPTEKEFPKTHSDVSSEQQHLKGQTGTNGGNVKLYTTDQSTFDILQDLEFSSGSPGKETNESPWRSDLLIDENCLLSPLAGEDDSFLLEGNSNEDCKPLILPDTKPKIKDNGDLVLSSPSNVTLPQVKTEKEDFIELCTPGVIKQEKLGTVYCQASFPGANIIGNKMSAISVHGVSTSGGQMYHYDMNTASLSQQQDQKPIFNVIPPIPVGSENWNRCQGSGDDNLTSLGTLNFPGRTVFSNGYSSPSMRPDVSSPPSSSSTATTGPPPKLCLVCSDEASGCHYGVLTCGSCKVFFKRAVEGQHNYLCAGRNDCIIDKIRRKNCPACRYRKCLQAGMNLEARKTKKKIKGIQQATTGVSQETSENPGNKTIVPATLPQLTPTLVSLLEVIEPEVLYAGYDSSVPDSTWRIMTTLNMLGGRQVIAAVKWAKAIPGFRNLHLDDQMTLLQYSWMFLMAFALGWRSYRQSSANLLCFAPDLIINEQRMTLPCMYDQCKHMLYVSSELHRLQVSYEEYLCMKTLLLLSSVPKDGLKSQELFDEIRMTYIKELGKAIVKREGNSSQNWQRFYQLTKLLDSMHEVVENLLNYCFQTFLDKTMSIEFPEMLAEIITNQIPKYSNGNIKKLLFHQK
# [9] = biological target: T8, Bile acid receptor (Homo sapiens) (UniProt Q96RI1); experiment: Agonist activity at FXR in human HepG2 cells assessed as increase in SHP mRNA expression at 10 uM by RT-PCR method; format: cell-based
# T8 sequence (whole entry): T3 sequence (Q96RI1 whole entry)
# In short: (§2)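 HepG2 cells treated at 10 μM. TRIzol RNA was DNase-treated and reverse transcribed with random primers, then SYBR real-time PCR run in triplicate (40 cycles, 95 °C/60 °C). Values normalized to GAPDH and expressed relative to untreated cells set to 1.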
# [10] = biological target: T8, Bile acid receptor (Homo sapiens); experiment: Agonist activity at FXR in human HepG2 cells assessed as increase in BSEP mRNA expression at 10 uM by RT-PCR method; format: cell-based; in short: as §2
# [11] = biological target: T8, Bile acid receptor (Homo sapiens); experiment: Agonist activity at FXR in human HepG2 cells assessed as increase in OSTalpha mRNA expression at 10 uM by RT-PCR method; format: cell-based; in short: as §2
Structure (SMILES),Activity [1],Activity [2],Activity [3],EC50 ([4]; hepg2),Activity [5],EC50 ([6]; read-out: EC50) [µM],Activity [7],Activity [8],Activity [9],Activity [10],Activity [11],EC50 ([4]; read-out: EC50) [µM],EC50 ([6]; hek293)
CC[C@@H]1[C@H](O)[C@@H]2[C@H](CC[C@]3(C)[C@@H]([C@H](C)CCCO)CC[C@@H]23)[C@@]2(C)CC[C@@H](O)C[C@@H]12,Active,inactive,inactive,Not Active,Active,1.03,Active,inactive,–,–,–,–,–
CC[C@H]1[C@@H](O)[C@@H]2[C@H](CC[C@]3(C)[C@@H]([C@H](C)CCO)CC[C@@H]23)[C@@]2(C)CC[C@@H](O)C[C@@H]12,Active,inactive,inactive,–,Active,–,Active,inactive,Active,Active,Active,–,–
C[C@H](CCCOS(=O)(=O)[O-])[C@H]1CC[C@H]2[C@@H]3[C@H](O)C[C@@H]4CCCC[C@]4(C)[C@H]3CC[C@]12C.[Na+],–,inactive,inactive,–,inactive,–,Active,inactive,Active,Active,Active,9,Not Active
